The source of these data is ChEMBL document CHEMBL3351355, “Structure-affinity/activity relationships of 1,4-dioxa-spiro[4.5]decane based ligands at α1 and 5-HT1A receptors” (Eur J Med Chem, 2014).

For experiment [1], the species on record is Rattus norvegicus. The experiment can be described thus: Selectivity ratio of Kb for alpha1D adrenoceptor in Wistar rat thoracic aorta to Kb for alpha1B adrenoceptor in Wistar rat spleen. It counts as tissue-based.
Experiment [2] deals with T1, Alpha-1A adrenergic receptor (Rattus norvegicus) (UniProt P43140).
T1 sequence (whole entry): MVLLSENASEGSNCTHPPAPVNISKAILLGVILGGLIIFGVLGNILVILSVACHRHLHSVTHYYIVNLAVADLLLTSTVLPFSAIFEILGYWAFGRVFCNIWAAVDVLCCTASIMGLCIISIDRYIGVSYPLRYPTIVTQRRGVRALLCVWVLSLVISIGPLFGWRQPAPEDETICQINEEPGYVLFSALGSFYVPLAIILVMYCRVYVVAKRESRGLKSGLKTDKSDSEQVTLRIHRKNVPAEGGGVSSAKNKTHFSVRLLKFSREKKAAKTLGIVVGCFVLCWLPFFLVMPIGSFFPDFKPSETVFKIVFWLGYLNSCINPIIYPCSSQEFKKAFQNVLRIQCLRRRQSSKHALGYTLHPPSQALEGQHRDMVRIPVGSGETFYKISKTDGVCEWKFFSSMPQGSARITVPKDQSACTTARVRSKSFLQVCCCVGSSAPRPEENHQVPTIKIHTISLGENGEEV
The experiment can be described thus: Antagonist activity at alpha1A adrenoceptor in Wistar rat vas deferans assessed as noradrenaline-induced contractions after 30 mins.

Experiment [3] addresses T2, 5-hydroxytryptamine receptor 1A (Homo sapiens) (UniProt P08908).
T2 sequence (whole entry): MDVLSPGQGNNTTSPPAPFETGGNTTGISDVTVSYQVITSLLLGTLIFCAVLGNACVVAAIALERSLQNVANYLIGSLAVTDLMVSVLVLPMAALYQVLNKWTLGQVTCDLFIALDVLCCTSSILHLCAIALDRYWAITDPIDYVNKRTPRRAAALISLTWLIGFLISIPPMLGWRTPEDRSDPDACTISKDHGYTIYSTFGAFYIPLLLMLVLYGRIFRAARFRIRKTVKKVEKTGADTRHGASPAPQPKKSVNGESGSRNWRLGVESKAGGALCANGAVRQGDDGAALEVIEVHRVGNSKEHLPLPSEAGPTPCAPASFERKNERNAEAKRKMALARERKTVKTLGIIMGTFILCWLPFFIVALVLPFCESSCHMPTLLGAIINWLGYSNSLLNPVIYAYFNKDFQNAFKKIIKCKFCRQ
As to the kind of experiment: Agonist activity at human recombinant 5-HT1A receptor expressed in HeLa cells after 30 mins by [35S]GTPgammaS binding assay relative to control. It counts as functional, cell-based. The gist of the method: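 HeLa membranes (50–70 µg protein) in 20 mM HEPES, 3 mM MgSO4, 120 mM NaCl, pH 7.4, preincubated 20 min at 30 °C with 30 µM GDP and drug (0.01 nM–10 µM), then 200 pM [35S]GTPγS added for 30 min at 30 °C. Nonspecific binding with 10 µM GTPγS. Filtration and scintillation counting. Data expressed as % increase over basal, 8-OH-DPAT maximum = 100%. Emax and pD2 derived.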

Experiment [4] concerns the target T3, Alpha-1B adrenergic receptor (Homo sapiens, UniProt P35368).
T3 sequence (P35368 whole entry): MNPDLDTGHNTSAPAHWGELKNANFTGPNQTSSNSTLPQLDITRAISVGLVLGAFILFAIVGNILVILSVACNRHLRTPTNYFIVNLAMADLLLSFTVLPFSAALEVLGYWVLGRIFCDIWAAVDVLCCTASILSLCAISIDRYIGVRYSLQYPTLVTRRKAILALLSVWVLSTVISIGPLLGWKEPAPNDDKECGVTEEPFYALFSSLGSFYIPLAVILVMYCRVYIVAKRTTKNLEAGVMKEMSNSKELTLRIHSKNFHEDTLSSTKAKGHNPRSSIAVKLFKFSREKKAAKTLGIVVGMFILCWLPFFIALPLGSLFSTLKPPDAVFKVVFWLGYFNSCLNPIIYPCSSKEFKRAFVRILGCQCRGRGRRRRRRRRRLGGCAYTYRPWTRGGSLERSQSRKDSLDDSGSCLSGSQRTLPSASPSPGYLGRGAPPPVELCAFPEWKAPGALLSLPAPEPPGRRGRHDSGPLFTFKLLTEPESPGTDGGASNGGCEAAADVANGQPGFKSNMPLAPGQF
As to the kind of experiment: Displacement of [3H]prazosin from human recombinant alpha1B adrenoceptor expressed in CHO cells after 30 mins by liquid scintillation counting. It counts as cell-based. The method, boiled down: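 CHO cells were stably transfected by electroporation with each human α1 subtype. Membranes (70 µg protein) were incubated in 50 mM Tris pH 7.4 with 0.1–0.4 nM [3H]prazosin and competitor (1 pM–1 µM) for 30 min at 25 °C. Nonspecific binding with 10 µM tamsulosin. Filtration and scintillation counting. pKi from 2–3 experiments in duplicate.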
A general note: Loss of bound radioactivity is the signal in a displacement assay; it reports binding, not function.

Experiment [5] addresses T2, 5-hydroxytryptamine receptor 1A (Homo sapiens). As to the kind of experiment: Agonist activity at human recombinant 5-HT1A receptor expressed in HeLa cells after 30 mins by [35S]GTPgammaS binding assay. It counts as functional, cell-based. The method, boiled down: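 HeLa membranes expressing human 5-HT1A (50–70 µg protein) in 20 mM HEPES, 3 mM MgSO4, 120 mM NaCl pH 7.4 with 30 µM GDP; test drug 0.01 nM–10 µM, 20 min at 30 °C, then 200 pM [35S]GTPγS for 30 min at 30 °C. Nonspecific with 10 µM GTPγS; filtration and scintillation counting. Emax as % of maximal 8-OH-DPAT stimulation; pD2 = −log EC50.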
For orientation: Binding of GTPγS marks nucleotide exchange on a G protein.

The target in experiment [6] is T4, Alpha-1D adrenergic receptor (Rattus norvegicus) (UniProt P23944).
T4 sequence (whole entry): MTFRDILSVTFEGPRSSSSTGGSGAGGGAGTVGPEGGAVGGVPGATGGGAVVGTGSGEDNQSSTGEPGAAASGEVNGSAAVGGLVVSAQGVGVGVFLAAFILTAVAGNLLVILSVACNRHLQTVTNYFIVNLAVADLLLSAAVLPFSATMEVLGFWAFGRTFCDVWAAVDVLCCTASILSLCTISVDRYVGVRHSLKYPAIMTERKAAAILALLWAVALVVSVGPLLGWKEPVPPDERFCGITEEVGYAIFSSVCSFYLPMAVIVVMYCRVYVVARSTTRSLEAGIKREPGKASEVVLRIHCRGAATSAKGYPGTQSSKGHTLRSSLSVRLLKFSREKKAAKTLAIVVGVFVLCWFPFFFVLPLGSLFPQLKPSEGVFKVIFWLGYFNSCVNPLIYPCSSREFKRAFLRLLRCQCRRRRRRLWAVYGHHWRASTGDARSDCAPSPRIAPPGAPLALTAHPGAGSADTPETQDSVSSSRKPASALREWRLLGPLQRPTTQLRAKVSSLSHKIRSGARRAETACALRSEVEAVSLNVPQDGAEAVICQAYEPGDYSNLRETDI
As to the kind of experiment: Antagonist activity at alpha1D adrenoceptor in Wistar rat thoracic aorta assessed as noradrenaline-induced contractions after 30 mins.

Experiment [7] is filed under the species Rattus norvegicus. As to the kind of experiment: Selectivity ratio of Kb for alpha1D adrenoceptor in Wistar rat thoracic aorta to Kb for alpha1A adrenoceptor in Wistar rat vas deferans. It counts as tissue-based.

For the molecule `COc1ccccc1N1CCN(CC2COC3(CCN(Cc4ccccc4)CC3)O2)CC1` (centres undefined), the Ratio in experiment [1] amounted to 26.3; in experiment [7], 7.58. Also, the pKb in experiment [2] stood at 7.72; in experiment [6], 8.6. Moreover, the Emax in experiment [3] came out at 45%. For the same molecule, in experiment [4], the Ki is 16.6 nM. The pD2 in experiment [5] is 7.21.
As to `COc1ccccc1N1CCN(CC2COC3(CCN(S(=O)(=O)c4ccc([N+](=O)[O-])cc4)CC3)O2)CC1` (centres undefined), the Ratio in experiment [1] was 1.86; in experiment [7] it was 1.9. Moreover, the pKb in experiment [2] is 7.74; in experiment [6], 8.02. Also, the Emax in experiment [3] is 37%. In experiment [4], the Ki is 110 nM. Further, the pD2 in experiment [5] stood at 7.65.
Turning to `COc1ccccc1N1CCN(CC2COC3(CCN(C(=O)c4ccco4)CC3)O2)CC1` (centres undefined), the Ratio was 0.49 in experiment [1] and 0.89 in experiment [7]. Besides, the pKb in experiment [2] came to 7.43; in experiment [6], 7.38. Besides, the Emax in experiment [3] was determined as 33%. For the same molecule, in experiment [4], the Ki is 158 nM. In addition, the pD2 in experiment [5] stood at 7.12.
On to `CCCCNC(=O)N1CCC2(CC1)OCC(CN1CCN(c3ccccc3OC)CC1)O2` (centres undefined), for which the Ratio in experiment [1] was 0.77; in experiment [7], 0.81. Further, the pKb in experiment [2] was found to be 7.38; in experiment [6], 7.29. In addition, the Emax in experiment [3] was 30%. For the same molecule, in experiment [4], the Ki was 240 nM. Besides, in experiment [5], the pD2 worked out at 6.53.
Consider `COc1ccccc1N1CCN(CC2COC3(CCN(c4ccccc4)CC3)O2)CC1` (centres undefined), for which the Ratio is 0.74 in experiment [1] and 0.44 in experiment [7]. The pKb in experiment [2] came to 7.78; in experiment [6], 7.43. Besides, in experiment [3], the Emax came to 42%. The Ki in experiment [4] is 155 nM. For the same molecule, in experiment [5], the pD2 amounted to 7.14.
Regarding `COc1ccccc1N1CCN(CC2COC3(CCN(C(=O)Nc4ccccc4)CC3)O2)CC1` (centres undefined), the Ratio in experiment [1] is 0.12; in experiment [7] it was 1.09. Further, the pKb in experiment [2] was 7.22; in experiment [6], 7.26. The Emax in experiment [3] was 28%. The Ki in experiment [4] is 81.3 nM. Also, in experiment [5], the pD2 is 7.22.
On to `COc1ccccc1N1CCN(CC2COC3(CCSCC3)O2)CC1` (centres undefined), for which the results for the Ratio in experiment [1] and in experiment [7] were 0.16 and 0.17, respectively. Further, the pKb is 7.6 in experiment [2] and 6.84 in experiment [6]. Besides, in experiment [3], the Emax stood at 36%. Besides, the inhibition constant Ki in experiment [4] is 141 nM. Also, the pD2 in experiment [5] was determined as 7.48.

For orientation: pKb means −log10 of the Kb, conventionally taken in molar units. One may read the Emax as the greatest response seen or fitted, relative to the assay's reference. For orientation: Ki means the dissociation constant of the complex between target and ligand, obtained from inhibition or displacement.
